# From ChEMBL document CHEMBL1148799, “Solid-phase synthesis and insights into structure-activity relationships of safinamide analogues as potent and selective inhibitors of type B monoamine oxidase” (J Med Chem, 2007)
# Assays:
# [1] = molecular target: T1, Amine oxidase [flavin-containing] A (Rattus norvegicus, UniProt P21396); assay: Inhibition of rat brain mitochondria MAOA by radioenzymatic assay
# T1 sequence (P21396 whole entry): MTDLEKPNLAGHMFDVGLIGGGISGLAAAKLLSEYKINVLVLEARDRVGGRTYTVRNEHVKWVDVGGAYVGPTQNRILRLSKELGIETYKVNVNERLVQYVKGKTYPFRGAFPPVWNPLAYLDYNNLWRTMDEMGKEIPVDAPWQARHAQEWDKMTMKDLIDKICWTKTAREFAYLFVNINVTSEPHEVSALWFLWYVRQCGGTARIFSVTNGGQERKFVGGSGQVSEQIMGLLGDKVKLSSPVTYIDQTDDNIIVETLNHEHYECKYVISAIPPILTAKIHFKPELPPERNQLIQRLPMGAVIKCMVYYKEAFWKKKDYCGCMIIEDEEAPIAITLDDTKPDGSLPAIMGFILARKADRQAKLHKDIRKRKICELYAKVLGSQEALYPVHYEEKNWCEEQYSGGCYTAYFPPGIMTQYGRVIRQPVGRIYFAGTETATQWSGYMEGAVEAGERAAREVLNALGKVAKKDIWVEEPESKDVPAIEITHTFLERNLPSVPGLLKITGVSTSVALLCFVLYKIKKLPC
# How it was run: (§1)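 Rat brain mitochondrial pellet (500 µg protein) in 0.1 M phosphate buffer, pH 7.40, preincubated 30 min at 37 °C with inhibitor (as methanesulfonate salt) or buffer. Then 5 µM ¹⁴C-5-HT for 30 min at 37 °C, stopped with HCl. Ether-extracted acidic metabolites counted by liquid scintillation. IC50 by nonlinear regression from 5–8 concentrations (10^-10–10^-5 M) in duplicate, or % inhibition at one concentration.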
# [2] = molecular target: T2, Amine oxidase [flavin-containing] B (Rattus norvegicus, UniProt P19643); assay: Inhibition of rat brain mitochondria MAOB by radioenzymatic assay
# T2 sequence (P19643 whole entry): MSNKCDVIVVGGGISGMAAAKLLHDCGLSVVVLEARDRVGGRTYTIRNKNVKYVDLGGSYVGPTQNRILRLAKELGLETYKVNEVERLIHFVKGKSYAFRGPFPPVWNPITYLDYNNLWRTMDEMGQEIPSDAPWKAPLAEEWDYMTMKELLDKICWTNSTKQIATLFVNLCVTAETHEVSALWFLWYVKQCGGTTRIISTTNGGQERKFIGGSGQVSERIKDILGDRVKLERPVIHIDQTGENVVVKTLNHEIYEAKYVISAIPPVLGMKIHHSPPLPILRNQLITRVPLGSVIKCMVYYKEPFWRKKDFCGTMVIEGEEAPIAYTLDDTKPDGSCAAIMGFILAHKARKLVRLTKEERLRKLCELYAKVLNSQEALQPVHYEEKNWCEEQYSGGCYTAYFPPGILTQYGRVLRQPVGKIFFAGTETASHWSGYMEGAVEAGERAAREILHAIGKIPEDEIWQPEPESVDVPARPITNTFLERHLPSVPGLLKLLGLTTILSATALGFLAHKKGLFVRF
# How it was run: as §1, with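 “Then 0.5” for “Then 5”, “µM ¹⁴C-PEA” for “µM ¹⁴C-5-HT”, “for 10” for “for 30”, “with perchloric acid. Toluene-extracted” for “with HCl. Ether-extracted acidic”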
# Rattus norvegicus = species on record: Rattus norvegicus; assay: Selectivity index, ratio of IC50 for rat brain mitochondria MAOA to IC50 for rat brain mitochondria MAOB
# How it was run: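 IC50(MAO-A)/IC50(MAO-B). Both come from radioenzymatic assays on rat brain mitochondria after 30 min inhibitor preincubation at 37 °C, pH 7.40. MAO-A used 5 µM ¹⁴C-5-HT for 30 min; MAO-B used 0.5 µM ¹⁴C-PEA for 10 min. IC50s from nonlinear regression of duplicate 5–8-point curves.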
# [3] = molecular target: T1, Amine oxidase [flavin-containing] A; assay: Inhibition of rat brain mitochondria MAOA at 100 uM by radioenzymatic assay; how it was run: as §1
# [4] = molecular target: T2, Amine oxidase [flavin-containing] B; assay: Inhibition of rat brain mitochondria MAOB at 10 uM by radioenzymatic assay
# How it was run: as §1, with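 “Then 0.5” for “Then 5”, “µM ¹⁴C-PEA” for “µM ¹⁴C-5-HT”, “for 10” for “for 30”, “with perchloric acid. Toluene-extracted” for “with HCl. Ether-extracted acidic”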
Structure (SMILES),IC50 [1] [µM],IC50 [2] [nM],Selectivity index (Rattus norvegicus),inhibition at 100 µM [3] [%],inhibition at 10 µM [4] [%]
NC(=O)[C@H](CO)NCc1ccc(OCc2cccc(Cl)c2)cc1,–,43,1970,–,–
NC(=O)CNCc1ccc(OCc2ccc([N+](=O)[O-])cc2)cc1,21.2,9100,2.3,–,–
C[C@H](NCc1ccc(OCc2ccc([N+](=O)[O-])cc2)cc1)C(N)=O,–,–,–,22,37
NC(=O)CNCc1ccc(OCc2ccc(Cl)cc2)cc1,12.4,7100,1.7,–,–
NC(=O)CNCc1ccc(OCc2cccc(F)c2)cc1,13.6,2240,6.1,–,–
NC(=O)[C@H](CO)NCc1ccc(OCc2ccc(Cl)cc2)cc1,–,1100,–,47,–
C[C@@H](NCc1ccc(OCc2cccc(F)c2)cc1)C(N)=O,42,–,–,–,–
NC(=O)[C@H](CO)NCc1ccc(OCc2cccc(F)c2)cc1,100,–,714,–,–
NC(=O)[C@H](CO)NCc1ccc(OCc2ccc([N+](=O)[O-])cc2)cc1,–,7010,–,38,–
NC(=O)CNCc1ccc(OCc2cccc(Cl)c2)cc1,37,340,109,–,–
NC(=O)[C@@H](CO)NCc1ccc(OCc2cccc(Cl)c2)cc1,100,–,909,–,–
C[C@@H](C(N)=O)N1CCc2cc(OCc3cccc(F)c3)ccc2C1,45,240,188,–,–
C[C@H](C(N)=O)N1CCc2cc(OCc3cccc(F)c3)ccc2C1,50,17,2940,–,–

# The next lines start with the values.
IC50 [1] [µM],IC50 [2] [nM],Selectivity index (Rattus norvegicus),inhibition at 100 µM [3] [%],inhibition at 10 µM [4] [%],Structure (SMILES)
101,260,388,–,–,C[C@H](NCc1ccc(OCc2ccccc2)cc1)C(N)=O
–,33,3460,–,–,C[C@H](NCc1ccc(OCc2cccc(Cl)c2)cc1)C(N)=O
–,2200,–,37,–,C[C@H](NCc1ccc(OCc2ccc(Cl)cc2)cc1)C(N)=O
90,410,220,–,–,NC(=O)[C@H](CO)NCc1ccc(OCc2ccccc2)cc1
34,10000,3.4,–,–,NC(=O)[C@@H](NCc1ccc(OCc2cccc(F)c2)cc1)c1ccccc1
–,73800,–,35,–,NC(=O)[C@@H](NCc1ccc(OCc2ccccc2)cc1)c1ccccc1
–,–,–,27,34,NC(=O)[C@@H](NCc1ccc(OCc2ccc(Cl)cc2)cc1)c1ccccc1
72,800,90,–,–,C[C@@H](NCc1ccc(OCc2cccc(Cl)c2)cc1)C(N)=O
–,–,–,16,4,NC(=O)[C@@H](NCc1ccc(OCc2ccc([N+](=O)[O-])cc2)cc1)c1ccccc1
8.5,3150,2.7,–,–,NC(=O)CNCc1ccc(OCc2ccccc2)cc1
–,10100,–,33,–,NC(=O)[C@@H](NCc1ccc(OCc2cccc(Cl)c2)cc1)c1ccccc1
